Measured values published in PMC8861878 (The Journal of pharmacy and pharmacology, 2020).

Assays:
[1] = target: CYP2E1 (Homo sapiens, UniProt P05181); assay: Inhibition of CYP2E1; assay type: in vitro ADME; details: isobavachin 1, 10, 100 μM; substrate chlorzoxazone (200 μM)
In short: (§1)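 Recombinant human CYPs (CYP1A2 and 3A4 at 0.05 mg/ml; CYP2C8 and 2E1 at 0.1 mg/ml) with probe substrate in Tris-HCl 50 mM pH 7.4, MgCl2 5 mM and NADPH 1 mM at 37 °C for 60 min. Run without (control) or with test compound at 1, 10 or 100 μM. Acetonitrile stop; metabolite by UHPLC-TQD-MS; activity versus control, triplicate.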

[2] = target: T1, UGT1A9 (Homo sapiens, UniProt O60656); assay: Inhibition of UGT1A9; assay type: in vitro ADME
T1 sequence (O60656 26-530): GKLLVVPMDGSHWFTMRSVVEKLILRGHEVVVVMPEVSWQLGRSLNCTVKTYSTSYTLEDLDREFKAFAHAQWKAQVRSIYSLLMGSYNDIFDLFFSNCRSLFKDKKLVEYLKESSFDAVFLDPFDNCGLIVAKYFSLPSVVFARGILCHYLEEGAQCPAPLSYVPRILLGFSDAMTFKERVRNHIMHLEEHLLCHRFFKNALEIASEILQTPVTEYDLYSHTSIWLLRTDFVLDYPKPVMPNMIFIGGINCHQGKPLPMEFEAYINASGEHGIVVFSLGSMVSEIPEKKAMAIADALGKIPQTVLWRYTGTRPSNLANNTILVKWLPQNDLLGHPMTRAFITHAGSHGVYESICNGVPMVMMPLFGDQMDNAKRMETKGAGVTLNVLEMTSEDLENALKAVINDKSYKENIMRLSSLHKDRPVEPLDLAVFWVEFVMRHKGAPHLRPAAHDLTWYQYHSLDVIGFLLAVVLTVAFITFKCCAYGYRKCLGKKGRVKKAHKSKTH

[3] = intragastric administration of Psoraleae Fructus extracts (1.2 g/kg); cited from earlier work
[4] = target: T2, CYP1A2 (Homo sapiens, UniProt P05177); assay: Inhibition of CYP1A2; assay type: in vitro ADME; details: isobavachin 1, 10, 100 μM; substrate phenacetin (100 μM)
T2 sequence (P05177 1-516): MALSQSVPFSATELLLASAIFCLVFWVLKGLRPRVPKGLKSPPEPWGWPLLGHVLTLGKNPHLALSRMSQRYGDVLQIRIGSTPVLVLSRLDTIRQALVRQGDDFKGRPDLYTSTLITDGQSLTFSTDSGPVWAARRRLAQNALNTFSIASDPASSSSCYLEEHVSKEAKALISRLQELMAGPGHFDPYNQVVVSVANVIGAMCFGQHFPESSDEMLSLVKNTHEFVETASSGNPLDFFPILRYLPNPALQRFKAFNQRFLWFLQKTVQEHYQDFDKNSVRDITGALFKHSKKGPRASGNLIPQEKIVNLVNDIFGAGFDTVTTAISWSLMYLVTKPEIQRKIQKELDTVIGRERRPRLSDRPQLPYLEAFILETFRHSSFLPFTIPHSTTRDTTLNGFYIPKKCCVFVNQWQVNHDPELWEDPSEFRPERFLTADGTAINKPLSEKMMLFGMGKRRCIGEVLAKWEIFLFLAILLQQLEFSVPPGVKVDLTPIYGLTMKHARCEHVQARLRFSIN
In short: as §1

[5] = target: T3, CYP2C8 (Homo sapiens, UniProt P10632); assay: Inhibition of CYP2C8; assay type: in vitro ADME; details: isobavachin 1, 10, 100 μM; substrate paclitaxel (60 μM)
T3 sequence (P10632 1-490): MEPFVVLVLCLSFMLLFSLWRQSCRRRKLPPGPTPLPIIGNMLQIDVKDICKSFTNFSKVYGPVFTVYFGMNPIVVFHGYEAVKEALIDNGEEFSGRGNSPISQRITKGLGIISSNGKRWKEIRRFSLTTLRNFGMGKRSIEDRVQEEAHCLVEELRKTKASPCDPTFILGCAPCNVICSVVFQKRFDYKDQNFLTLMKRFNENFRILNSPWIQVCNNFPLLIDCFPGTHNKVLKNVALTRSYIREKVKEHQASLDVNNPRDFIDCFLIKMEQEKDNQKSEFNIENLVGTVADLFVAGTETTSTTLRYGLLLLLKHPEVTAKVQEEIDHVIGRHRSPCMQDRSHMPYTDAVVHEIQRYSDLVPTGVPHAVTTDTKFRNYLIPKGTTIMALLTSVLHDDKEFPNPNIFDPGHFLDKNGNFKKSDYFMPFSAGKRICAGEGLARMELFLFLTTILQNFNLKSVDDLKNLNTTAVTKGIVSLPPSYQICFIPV
In short: as §1

[6] = target: T4, UGT1A6 (Homo sapiens, UniProt P19224); assay: Glucuronidation of isobavachin by recombinant UGT1A6, enzyme kinetics; assay type: in vitro ADME; details: substrate inhibition constant, substrate inhibition model
T4 sequence (P19224 27-532): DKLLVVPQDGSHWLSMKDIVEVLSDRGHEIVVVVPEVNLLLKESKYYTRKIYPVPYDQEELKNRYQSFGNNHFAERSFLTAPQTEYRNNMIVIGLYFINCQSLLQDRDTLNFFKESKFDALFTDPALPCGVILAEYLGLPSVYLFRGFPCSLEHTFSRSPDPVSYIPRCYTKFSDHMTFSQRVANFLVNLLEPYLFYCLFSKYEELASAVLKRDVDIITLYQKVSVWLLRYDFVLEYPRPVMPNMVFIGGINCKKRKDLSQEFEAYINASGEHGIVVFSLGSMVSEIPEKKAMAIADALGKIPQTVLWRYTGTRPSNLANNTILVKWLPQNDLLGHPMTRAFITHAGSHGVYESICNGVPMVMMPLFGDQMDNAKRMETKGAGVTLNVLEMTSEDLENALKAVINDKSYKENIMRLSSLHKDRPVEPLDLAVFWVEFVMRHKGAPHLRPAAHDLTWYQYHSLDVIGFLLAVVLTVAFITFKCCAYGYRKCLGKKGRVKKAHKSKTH

CYP2E1, sequence (P05181 whole entry): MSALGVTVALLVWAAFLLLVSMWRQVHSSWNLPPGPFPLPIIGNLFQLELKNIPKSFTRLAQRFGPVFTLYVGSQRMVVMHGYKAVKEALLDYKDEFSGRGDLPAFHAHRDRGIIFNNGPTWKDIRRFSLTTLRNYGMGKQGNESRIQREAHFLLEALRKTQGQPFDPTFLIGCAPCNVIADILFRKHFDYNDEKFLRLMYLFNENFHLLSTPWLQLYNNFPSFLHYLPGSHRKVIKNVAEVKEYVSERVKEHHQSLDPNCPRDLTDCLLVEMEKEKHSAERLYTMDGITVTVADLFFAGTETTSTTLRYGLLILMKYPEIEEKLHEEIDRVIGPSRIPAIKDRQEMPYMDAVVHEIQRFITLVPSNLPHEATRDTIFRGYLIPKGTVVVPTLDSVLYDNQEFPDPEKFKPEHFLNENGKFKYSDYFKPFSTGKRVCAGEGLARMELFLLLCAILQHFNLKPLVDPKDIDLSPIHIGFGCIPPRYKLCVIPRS

With `CC(C)=CCc1c(O)ccc2c1O[C@H](c1ccc(O)cc1)CC2=O` [isobavachin] the inhibitory effects [1] was “negligible or weak”, the IC50 [2] was 1.21 ± 0.3 µM and the residual activities ([2]; 10 μM isobavachin) was 16.51 % of the negative control. For the same compound, the Ki ([2]; substrate propofol, competitive model (not selected)) was 0.2 ± 0.03 µM, the Ki ([2]; substrate propofol, mixed-type model (not selected)) was 0.43 ± 0.14 µM and the Ki ([2]; substrate propofol, non-competitive model (selected, smallest AIC and SC)) was 0.44 ± 0.04 µM. The Inhibition type ([2]; based on the smallest AIC and SC values) was “non-competitive inhibition mode”, the α ([2]; substrate propofol, mixed-type model) was 1.05 ± 0.70 and the exposure [3] was “about 13.2 nM”. The inhibitory effects [4] was “negligible or weak”, the inhibitory effects [5] was “negligible or weak” and the Ki ([6]; formation of G1) was 21.97 ± 5.84 µM. The Ki ([6]; formation of G2) was 12.71 ± 2.60 µM.
